The values that follow come from ChEMBL document CHEMBL1145917, “Neurosteroid analogues. 9. Conformationally constrained pregnanes: structure-activity studies of 13,24-cyclo-18,21-dinorcholane analogues of the GABA modulatory and anesthetic steroids (3alpha,5alpha)- and (3alpha,5beta)-3-hydroxypregnan-20-one” (J Med Chem, 2003).

Structures are written as SMILES.

In assay [1] the target is T1, GABA-A receptor; alpha-1/beta-2/gamma-2 (Rattus norvegicus) (UniProt P18508+P62813+P63138). The experiment in a line: In vitro current effect against rat GABA receptor alpha-1-beta-2-gamma-2 subunits expressed in Xenopus laevis oocytes at 0.1 uM (ratio +/- compound). It counts as cell-based. The conditions noted are these: Oocyte. In a few lines:
(§1)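 Two-electrode voltage clamp at -70 mV, 2–5 days after injecting rat α1, β2 and γ2L cRNA (20–40 ng total, equal parts) into defolliculated stage V–VI oocytes held at 18 °C in ND96. Compound was co-applied with 2 μM GABA for 20 s and peak current measured. Value is the ratio of current with/without compound, from at least four oocytes.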

For assay [2], the target named is T1, GABA-A receptor; alpha-1/beta-2/gamma-2 (Rattus norvegicus). The experiment in a line: In vitro current effect against rat GABA receptor alpha-1-beta-2-gamma-2 subunits expressed in Xenopus laevis oocytes at 10 uM (ratio +/- compound). It counts as cell-based. The note with it: Oocyte. In a few lines: as §1
Assay [3] has the same target. Kind of assay: In vitro direct current effect against rat GABA receptor alpha-1-beta-2-gamma-2 subunits expressed in Xenopus laevis oocytes at 10 uM (ratio +/- compound, without GABA). Type of assay: cell-based. The note with it: Oocyte. In a few lines: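 Same oocyte α1β2γ2L voltage-clamp setup at -70 mV, with peak current over 20 s applications. Compound was applied at 10 μM without GABA. Directly gated current is expressed as a ratio to the current evoked by 2 μM GABA, from at least four oocytes.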

For assay [4] the target is unchanged. Kind of assay: In vitro current effect against rat GABA receptor alpha-1-beta-2-gamma-2 subunits expressed in Xenopus laevis oocytes at 1 uM (ratio +/- compound). Type of assay: cell-based. The conditions noted are these: Oocyte. In a few lines:
as §1

Assay [5] has as its target GABA-A receptor; anion channel. Kind of assay: Non-competitive displacement of [35S]TBPS from picrotoxin binding site found in heterogeneous Gamma-aminobutyric acid A receptor in rat brain membranes. It counts as cell membranes. In short, it runs like this: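 Rat brain membranes (washed P2, 0.5 mg/mL final protein) incubated 2 h at room temperature with 5 μM GABA, 2 nM [35S]TBPS and steroid from DMSO (final 1 nM–10 μM) in 200 mM NaCl/50 mM potassium phosphate, pH 7.4. Nonspecific binding defined with 200 μM picrotoxinin. Filtration, scintillation counting, Hill fit for IC50. Triplicate points, two or three curves per steroid.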

A short description of assay [6]: Loss of righting reflex in Xenopus laevis tadpole. It counts as functional, frog. The note with it: Amphibia, read-out: ED50 (the source's name). In a few lines:
(§2)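 Groups of 10 early pre-limb-bud X. laevis tadpoles were placed in 100 mL oxygenated Ringer's containing compound at various concentrations. Compound came from a 10 mM DMSO stock, about 0.1% DMSO final. Loss of righting and loss of swimming responses were scored. EC50 and Hill coefficient n were taken from a Hill equation fit.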

A short description of assay [7]: Loss of swimming behavior in Xenopus laevis tadpole. It counts as functional, frog. The note with it: Amphibia, read-out: ED50 (the source's name). In short, it runs like this:
as §2

Assay [8] is described as follows: Hill coefficient for displacement of [35S]TBPS. Type of assay: functional. In a few lines: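 Rat brain membrane P2 fraction washed three times in 200 mM NaCl / 50 mM potassium phosphate, pH 7.4. Assay used 0.5 mg/mL protein, 5 μM GABA, 2 nM [35S]TBPS and steroid at 1 nM–10 μM final (0.5% DMSO), 2 h at room temperature, then filtration and scintillation counting. Nonspecific binding was taken with 200 μM picrotoxinin. Triplicate points, 2–3 curves per steroid; Hill equation fit gives n.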

Assay [9] is described as follows: Hill coefficient for loss of swimming response. It counts as functional. In a few lines:
as §2

Assay [10] can be described thus: Hill coefficient for loss of righting response. It counts as functional. In short, it runs like this: as §2

`C[C@]12CC[C@@H](O)C[C@@H]1CC[C@H]1[C@@H]3CCC4CCC(=O)C[C@@]43CC[C@@H]12` (stereo not given in full): the Ratio in assay [1] came out at 1.39; in assay [2] it was 6.49; in [3] it was 0.32; in assay [4], 1.64. Besides, the IC50 in assay [5] is 0.334 µM. Further, the EC50 in assay [6] stood at 1.12 µM; in assay [7], 3.58 µM. Moreover, the values for the nHill in [8], in [9] and in assay [10] were 1.14, -16.7 and -1.75, respectively.

As for `C[C@]12CC[C@@H](O)C[C@H]1CC[C@H]1C3CCC4C(=O)C=CC[C@@]43CC[C@@H]12` (single isomer, unassigned), the Ratio in [1] was 1.07; in assay [2], 2.34; in assay [3] it was 0.11; in [4], 1.17. In assay [5], the IC50 was 1.57 µM. Moreover, the EC50 was determined as 2.56 µM in assay [6] and 8.95 µM in assay [7]. Moreover, the nHill in assay [8] is 1.15; in assay [9] it was -19.8; in assay [10], -1.59.
